# Sampled rows, rich in hits. Any-hit rate of the full collection: about 1.5%.
# Runt-SMMHC FRET = Runt domain-CBFb-SMMHC interaction inhibition; AID 1434; Cerulean-Runt/Venus-CBFb-SMMHC FRET ratio 530/480, 1 h; Q01196+Q13951; inhibition, % at 20 µM; 0.74% of 220,000 active;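 active = mean inhibition across duplicate retests at 20 µM reaching about 50%, limit read from the data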;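 also: inhibitors lower the FRET ratio by blocking Runt binding to CBFb-SMMHC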
# Target sequence (Q01196 whole entry, looked up, the tested form may be a part): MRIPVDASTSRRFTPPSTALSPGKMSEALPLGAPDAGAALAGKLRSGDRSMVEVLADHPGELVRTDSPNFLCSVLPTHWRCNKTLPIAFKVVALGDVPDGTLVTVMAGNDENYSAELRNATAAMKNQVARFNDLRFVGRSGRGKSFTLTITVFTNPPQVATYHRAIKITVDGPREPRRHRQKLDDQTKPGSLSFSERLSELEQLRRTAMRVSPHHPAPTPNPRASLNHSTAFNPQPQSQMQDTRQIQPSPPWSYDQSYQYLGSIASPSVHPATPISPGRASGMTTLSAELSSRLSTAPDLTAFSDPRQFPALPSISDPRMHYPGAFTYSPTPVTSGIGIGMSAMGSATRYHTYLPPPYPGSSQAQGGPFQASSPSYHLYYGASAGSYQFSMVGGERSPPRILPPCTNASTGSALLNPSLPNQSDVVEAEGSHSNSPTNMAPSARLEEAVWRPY
# Target sequence (Q13951 whole entry, looked up, the tested form may be a part): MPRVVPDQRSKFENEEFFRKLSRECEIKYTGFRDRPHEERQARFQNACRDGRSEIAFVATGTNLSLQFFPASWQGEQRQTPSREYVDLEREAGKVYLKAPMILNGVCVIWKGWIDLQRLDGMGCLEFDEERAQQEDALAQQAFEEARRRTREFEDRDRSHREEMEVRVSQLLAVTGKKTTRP
# Hck Nef HTS = human Hck-Nef kinase inhibition; P08631; Recombinant Hck-YEEI plus Nef, Z-Lyte FRET kinase assay; inhibition, % at 20 µM; 0.68% of 220,000 active;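 active = Hck-Nef kinase inhibition above about 50%, limit read from the data; inactive = inhibition below that limit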
# Runt-CBFb FRET = blocks binding of human RUNX1 Runt domain to CBFb; 0.46% of 220,000 active; inhibition, % at 20 µM; Cerulean-Runt/Venus-CBFb FRET ratio 530/480, 1 h;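 active = inhibition over about 50% at 20 µM in the single-dose screen, limit read from the data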
#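 Schedule: protein complex preformed 1 h, compound exposure 1 h, room temperature, dark; test system: Cerulean-labeled Runt domain protein; amount: 100 nM per protein; buffer or medium: Tris 50 mM pH 7.5, KCl, K2SO4, 0.01% BSA; read-out: loss of energy transfer signal; detection: FRET fluorescence; controls: 5 µM unlabeled CBFb as full-inhibition high control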
# CaV13 ICDI inh = Disruptors of the CACNA1D IQ motif to Ca2+-dependent inactivation inhibitor domain association, primary screening, Förster resonance energy transfer in intact living …; HEK cells, CFP/YFP FRET ICDI-IQ, plate reader, 10 min; percent FRET-ratio fall versus neutral wells; inhibition, % at 12.3 µM; 0.098% of 340,000 active; AID 743397;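 active = mean replicate inhibition of at least 30% and at least 1% of replicates passing that level; inconclusive = only one of the two criteria is met; inactive = neither criterion is met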
# RanGTP-Impb inh = disruptors of Ran-importin-beta complex formation – biochemical, FRET, CFP-Ran, YFP-importin-beta, homogeneous, primary screen | 1.1% of 300,000 active | inhibition, % (test concentration not listed) | cell-free CFP-Ran/YFP-importin-beta FRET ratio;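 active = more than half of the replicate wells show a fall in the fluorescence ratio signal beyond about 16%, limit read from the data, passing the limit was not always enough; inconclusive = exactly half of the replicate wells pass the set limit; inactive = fewer than half of replicates pass the limit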
# Runt-CBFb TRFRET = inhibitors of human RUNX1 Runt domain binding to CBFb; shares compounds with Runt-CBFb FRET; TR-FRET RUNX1 Runt domain-CBFb binding; inhibition, % at 20 µM; 20% of 480 active; AID 1502; in the data active = inhibition above about 40%
# A number is an active result; 0 = inactive; ? = inconclusive; - = no result given.
SMILES,Runt-SMMHC FRET,Hck Nef HTS,Runt-CBFb FRET,CaV13 ICDI inh,RanGTP-Impb inh,Runt-CBFb TRFRET
Fc1ccccc1C1CC(c2ccco2)=Nc2ccccc2S1 (centres undefined),0,0,50,0,0,0
Cc1ccc(S(=O)(=O)N2CCN(Cc3csc(C)n3)CC2)cc1,-,-,-,-,0,-
Cc1ccc(C2=Nc3ccccc3SC(c3cccc([N+](=O)[O-])c3)C2)cc1 (centres undefined),0,0,52,0,0,0
Cc1cccn2c(CN[C@H]3CCCCNC3=O)c(C(=O)N3CCOCC3)nc12,0,0,0,0,0,-
O=c1oc(Nc2ccccc2Cl)nc2ccccc12,0,0,0,0,0,-
COC(=O)CC1C(=O)NC2CCCCC2N1C(=O)CCl (centres undefined),0,0,51,0,0,0
CC(C)C(NC(=O)CCNC(=O)c1ccc([N+](=O)[O-])cc1)c1nc2ccccc2[nH]1 (centres undefined),-,-,-,0,-,-
O=C1/C(=C/c2ccncc2)SC(=S)N1Nc1ccccc1,0,0,50,0,0,50
CCOc1ccccc1C(=O)Oc1cc(C)[nH]c(=O)c1[N+](=O)[O-],-,-,-,0,0,-
O=C(O)c1cccc(S(=O)(=O)Nc2ccc3oc(=O)sc3c2)c1,68,0,65,-,0,0
Nc1ccccc1C(=O)NN=Cc1cccnc1,-,-,-,0,-,-
COc1ccc(CCNC(=O)C2CCN(S(=O)(=O)c3cccc4nsnc34)CC2)cc1OC,0,0,81,-,0,0
C=CCN1C(=O)/C(=C2/Sc3ccc(OC)cc3N2C)SC1=NCc1ccccc1,0,0,51,0,0,0
COc1cc(Cl)c(C)cc1NC(=O)CN1C(=O)C2CC=CCC2C1=O (centres undefined),-,-,-,0,-,-
COC(=O)c1ccc(C(=O)OC)c(NC(=O)Oc2ccccc2)c1,132,58,66,0,0,0
Cc1cc(-c2nnn(CCCOC(C)(C)C)c2C)ccc1-c1cn(CCCOC(C)(C)C)nn1,-,-,-,0,-,-
COc1ccc(C(C)(O)c2nc(-c3ccc4c(c3)OCO4)cs2)cc1 (centres undefined),-,-,-,0,-,-
Cc1c(C)c2cc(Cl)c(O)c(CN3CCCC(C)C3)c2oc1=O (centres undefined),139,81,84,0,?,0
CC(C)S(=O)(=O)C1=NSC2=NC(=O)/C(=C\c3ccc(-c4cccc(C(=O)O)c4)o3)C(=N)N21,0,0,60,0,-,0
COc1ccccc1NS(=O)(=O)c1cc(NC(=O)c2sccc2C)ccc1N1CCCC1,0,0,51,0,0,0
CN1CCc2cccc3c2[C@@H]1Cc1ccc(O)c(O)c1-3,-,0,86,-,-,68
CCc1cc2c(=O)c(-c3nc4ccccc4n3C)coc2c(CN2CCCC(C)C2)c1O (centres undefined),-,-,-,0,0,-
COc1ccc(-c2noc(CCC(=O)N3CCC(C)CC3)n2)cc1,0,0,85,0,0,0
Cc1cccc(N2CCN(C(=O)c3ccc(S(=O)(=O)N(C)c4ccccc4)cc3)CC2)c1C,-,-,-,0,-,-
Cc1cc(=O)oc2c(CN3CCCCC3)c(O)c(Cl)cc12,134.5,124.8,62.1,0,0,0
SMILES,Runt-SMMHC FRET,Hck Nef HTS,Runt-CBFb FRET,CaV13 ICDI inh,RanGTP-Impb inh,Runt-CBFb TRFRET
NS(=O)(=O)c1ccc(NC(=S)NCc2ccccc2)cc1,0,0,52,0,0,0
CC(NCC(=O)Nc1ccccc1C(=O)NC1CC1)c1ccco1 (centres undefined),-,-,-,0,-,-
Cc1cc(=O)oc2c(CN3CCCC3)c(O)c(Cl)cc12,-,-,-,0,0,-
C=CCn1c(-c2cccs2)nc2ccccc21,0,0,0,-,-,-
O=C1Nc2ccccc2S/C1=C/NCc1ccccc1Cl,0,0,59,0,0,0
Cc1cc(C(=O)OC(C(=O)Nc2ccc(C)c(Cl)c2)c2ccccc2)c(C)o1 (centres undefined),0,0,65,0,0,0
CCOC(=O)c1c(/N=C/c2cc(C)ccc2O)sc2c1CCN(C)C2,60,0,50,0,56,0
Cc1ccc2nc3c(cc(C(=O)NCCCn4ccnc4)n3C)c(=O)n2c1,77,0,54,0,0,0
COc1ccc(N/C=C2/Sc3ccccc3NC2=O)cc1,54,0,61,0,0,0
COc1ccc(S(=O)(=O)N(C(C)=O)c2ccc3oc(=O)sc3c2)cc1,58,0,67,0,0,0
CSc1nc(NCc2ccco2)c2sc3nc(C(C)C)c4c(c3c2n1)CC(C)(C)OC4,0,0,0,0,0,-
O=C(Nc1ccccc1)c1ccc2ccccc2n1,0,0,0,0,0,-
CCOC(=O)C1=C(CNCCc2ccc(Cl)cc2)NC(=O)NC1c1ccc2c(c1)OCO2 (centres undefined),0,0,65,0,0,0
Cc1cccnc1NC(=O)CN1C(=O)NC(C)(c2ccc3ccccc3c2)C1=O (centres undefined),-,-,-,-,0,-
Nc1nnc(CCC2CCCCC2)s1,0,0,0,0,0,-

# Source: PubChem (several laboratories)
